Tests used:
[1] = molecular target: Cannabinoid receptor 2 (Homo sapiens, UniProt P34972); assay: Displacement of 3[H]ligand from recombinant human CB2 receptor
How it was run: (§1)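 Radioligand displacement from human recombinant CB1 and CB2 protein by a [³H] ligand. Initial screen at two concentrations in duplicate, with values >100 nM estimated. Percent inhibition read at 100 nM. IC₅₀ taken from four-point concentration curves run in duplicate.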

[2] = molecular target: T1, Cannabinoid receptor 1 (Homo sapiens, UniProt P21554); assay: Displacement of 3[H]ligand from recombinant human CB1 receptor; how it was run: as §1
[3] = Efflux ratio of permeability from […] in MDR expressing MDCK cells; format: ADME, cell-based, Canis lupus familiaris; settings: dog, MDCK-MDR1
[4] = Apparent permeability from apical to basolateral side in MDR expressing MDCK cells by LC-MS-MS analysis; format: ADME, cell-based, Canis lupus familiaris; settings: dog, MDCK-MDR1
How it was run: (§2)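 Permeability measured across MDR-MDCK kidney cell monolayers, giving apparent permeability (Papp) in the apical-to-basolateral and basolateral-to-apical directions.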

[5] = Apparent permeability from basolateral to apical side in MDR expressing MDCK cells by LC-MS-MS analysis; format: ADME, cell-based, Canis lupus familiaris; settings: dog, MDCK-MDR1; how it was run: as §2
[6] = molecular target: Cannabinoid receptor 1 (Mus musculus) (UniProt P47746); settings: Cerebellum, 30 mg/kg
[7] = molecular target: T1, Cannabinoid receptor 1; assay: Displacement of 3[H]ligand from recombinant human CB1 receptor at 100 nM; how it was run: as §1
[8] = system: Mus musculus; assay: In vivo receptor occupancy at CB1 receptor in mouse cerebellum assessed as inhibition of [3H]SR141716A binding at 3 mg/kg, po for 3 days measured after 1 hr post last dose; format: functional
How it was run: (§3)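 Chow-fed mice dosed orally once daily at 3 or 30 mg/kg for 3 consecutive days, killed 1 h after the last dose. [3H]SR141716A was given by lateral tail-vein injection 30 min before euthanasia. Hippocampus, cerebellum and brain stem (reference region) were scintillation-counted as DPM/mg. Binding potential = (receptor − reference)/reference. Occupancy (%) = 100 × (vehicle BP − drug BP)/vehicle BP. 5 animals per dose.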

[9] = Plasma concentration in chow fed mouse at 100 mg/kg, po for 3 days measured after 1 hr post last dose; format: ADME, organism-based; design: dose 100 mg/kg, route oral
How it was run: (§4)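 Chow-fed mice were dosed orally at 100 or 20 mg/kg for 3 consecutive days. Plasma and brain were taken 1 h after the last dose. Proteins were precipitated with 3× volume ice-cold acetonitrile containing internal standard, then centrifuged 15 min at 4 °C. Analysis by LC/MS/MS against calibrators in plasma or brain homogenate (1000 to 1.6 nM). Brain is given as ng/gm and also as % of plasma.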

[10] = system: Mus musculus; assay: In vivo receptor occupancy at CB1 receptor in mouse hippocampus assessed as inhibition of [3H]SR141716A binding at 3 mg/kg, po for 3 days measured after 1 hr post last dose; format: functional; how it was run: as §3
[11] = system: Mus musculus; assay: In vivo receptor occupancy at CB1 receptor in mouse hippocampus assessed as inhibition of [3H]SR141716A binding at 30 mg/kg, po for 3 days measured after 1 hr post last dose; format: functional; how it was run: as §3
[12] = system: Brain; assay: Drug uptake in chow fed mouse brain assessed per gram of tissue at 100 mg/kg, po for 3 days measured 1 hr post last dose; format: ADME, organism-based; design: dose 100 mg/kg, route oral; settings: in vivo; how it was run: as §4

T1 sequence (P21554 whole entry): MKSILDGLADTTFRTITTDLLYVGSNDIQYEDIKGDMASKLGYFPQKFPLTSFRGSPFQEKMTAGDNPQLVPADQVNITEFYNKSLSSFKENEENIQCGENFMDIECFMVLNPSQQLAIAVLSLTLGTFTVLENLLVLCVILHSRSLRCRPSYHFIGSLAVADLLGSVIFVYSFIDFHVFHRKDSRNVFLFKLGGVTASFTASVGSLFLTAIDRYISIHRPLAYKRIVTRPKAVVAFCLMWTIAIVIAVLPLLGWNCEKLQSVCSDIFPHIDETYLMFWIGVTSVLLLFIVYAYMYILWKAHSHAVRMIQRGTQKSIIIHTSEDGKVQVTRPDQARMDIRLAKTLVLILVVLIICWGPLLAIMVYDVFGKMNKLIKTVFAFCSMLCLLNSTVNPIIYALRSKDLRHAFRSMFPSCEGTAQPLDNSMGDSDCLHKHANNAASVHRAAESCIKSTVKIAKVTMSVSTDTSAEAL
Cannabinoid receptor 2, sequence (P34972 whole entry): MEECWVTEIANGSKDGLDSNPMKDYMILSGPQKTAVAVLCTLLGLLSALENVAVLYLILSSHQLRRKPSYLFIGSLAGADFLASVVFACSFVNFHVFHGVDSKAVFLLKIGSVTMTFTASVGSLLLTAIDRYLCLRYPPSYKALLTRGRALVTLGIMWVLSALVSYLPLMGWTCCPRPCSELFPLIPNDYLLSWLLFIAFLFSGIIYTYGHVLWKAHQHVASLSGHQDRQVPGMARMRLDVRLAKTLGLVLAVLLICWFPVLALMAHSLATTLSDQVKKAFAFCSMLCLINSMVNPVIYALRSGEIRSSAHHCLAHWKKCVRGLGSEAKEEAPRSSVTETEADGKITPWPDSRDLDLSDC
Cannabinoid receptor 1 (Mus musculus), sequence (P47746 whole entry): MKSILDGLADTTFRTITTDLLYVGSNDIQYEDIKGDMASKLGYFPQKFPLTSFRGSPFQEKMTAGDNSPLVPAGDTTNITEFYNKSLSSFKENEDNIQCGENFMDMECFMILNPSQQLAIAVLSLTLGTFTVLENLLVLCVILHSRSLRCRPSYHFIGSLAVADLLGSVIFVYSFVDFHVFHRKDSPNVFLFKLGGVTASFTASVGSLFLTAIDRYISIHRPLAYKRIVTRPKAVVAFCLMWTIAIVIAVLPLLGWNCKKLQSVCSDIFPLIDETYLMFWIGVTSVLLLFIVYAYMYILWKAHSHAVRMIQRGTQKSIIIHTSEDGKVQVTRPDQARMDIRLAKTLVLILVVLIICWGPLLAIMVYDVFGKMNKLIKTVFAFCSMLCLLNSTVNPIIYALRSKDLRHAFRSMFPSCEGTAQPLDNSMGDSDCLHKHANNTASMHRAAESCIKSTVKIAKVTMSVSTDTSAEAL

In the case of `CC(C)[C@H](N/C(=N\S(=O)(=O)c1ccc(Cl)cc1)N1CC(c2ccccc2)C(c2ccc(Cl)cc2)=N1)C(=O)NCC(N)=O` (stereo partly specified), the IC50 [1] is reported as over 1000 nM and the IC50 [2] is reported as over 100 nM.

`C[C@H](N/C(=N\S(=O)(=O)c1ccc(Cl)cc1)N1CC(c2ccccc2)C(c2ccc(Cl)cc2)=N1)C(N)=O` (stereo partly specified) showed an efflux ratio [3] of 3.8, an IC50 [1] of over 1000 nM and an IC50 [2] of 20 nM. The Papp A→B [4] was 2.44 ×10⁻⁶ cm/s and the Papp B→A [5] was 9.25 ×10⁻⁶ cm/s.

With `NC(=O)[C@H](CO)N=C(NS(=O)(=O)c1ccc(Cl)cc1)N1CC(c2ccccc2)C(c2ccc(Cl)cc2)=N1` (stereo partly specified) the IC50 [1] was over 5000 nM and the IC50 [2] was 13 nM.

With `CN=C(NS(=O)(=O)c1ccc(OCC(=O)O)cc1)N1CC(c2ccccc2)C(c2ccc(Cl)cc2)=N1` (racemic) the IC50 [2] was over 5000 nM.

For `C[C@H](N/C(=N\S(=O)(=O)c1ccc(Cl)cc1)N1CC(c2ccccc2)C(c2ccc(Cl)cc2)=N1)C(=O)NCC(N)=O` (stereo partly specified), the IC50 [1] was over 1000 nM and the IC50 [2] was 10 nM.

Molecule `CN=C(NS(=O)(=O)c1ccc(OCC(N)=O)cc1)N1CC(c2ccccc2)C(c2ccc(Cl)cc2)=N1` (racemic) has an IC50 [2] of over 5000 nM.

Molecule `CCOC(=O)c1ccc(S(=O)(=O)NC(=NC)N2CC(c3ccccc3)C(c3ccc(Cl)cc3)=N2)cc1` (racemic) has an IC50 [2] of 100 nM.

Molecule `CN=C(NS(=O)(=O)c1ccc(OC)cc1)N1CC(c2ccccc2)C(c2ccc(Cl)cc2)=N1` (racemic) has an IC50 [2] of 100 nM.

For `NC(=O)CN=C(NS(=O)(=O)c1ccc(O)cc1)N1CC(c2ccccc2)C(c2ccc(Cl)cc2)=N1` (stereo unspecified), the IC50 [1] was 5000 nM and the IC50 [2] was over 100 nM.

For `C[C@H](N=C(NS(=O)(=O)c1ccc(Cl)cc1)N1CC(c2ccccc2)C(c2ccc(Cl)cc2)=N1)C(=O)O` (stereo partly specified), the IC50 [2] was over 1000 nM.

In the case of `CC(C)(N/C(=N\S(=O)(=O)c1ccc(Cl)cc1)N1CC(c2ccccc2)C(c2ccc(Cl)cc2)=N1)C(N)=O` (racemic), the IC50 [1] is reported as over 1000 nM and the IC50 [2] is reported as 8.5 nM.

Molecule `CC(C)(C)[C@H](N/C(=N\S(=O)(=O)c1ccc(Cl)cc1)N1CC(c2ccccc2)C(c2ccc(Cl)cc2)=N1)C(N)=O` (stereo partly specified) has an IC50 [1] of over 5000 nM, an IC50 [2] of 2 nM and a Papp A→B [4] of 0.7 ×10⁻⁶ cm/s. The Papp B→A [5] was under 0.1 ×10⁻⁶ cm/s.

Molecule `NC(=O)CN/C(=N\S(=O)(=O)c1ccc(Cl)cc1)N1CC(c2ccccc2)C(c2ccc(Cl)cc2)=N1` (single isomer, unassigned; enantiomer 1) has an Occ [6] of 0%.

For `NC(=O)CN=C(NS(=O)(=O)c1ccc(Cl)cc1)N1CC(c2ccccc2)C(c2ccc(Cl)cc2)=N1` (single isomer, unassigned; enantiomer 2), the IC50 [1] was over 1000 nM and the IC50 [2] was over 1000 nM.

In the case of `COC(=O)CN/C(=N\S(=O)(=O)c1ccc(Cl)cc1)N1CC(c2ccccc2)C(c2ccc(Cl)cc2)=N1` (stereo unspecified), the inhibition [7] is reported as 88%.

For `C[C@H](N=C(NS(=O)(=O)c1ccc(Cl)cc1)N1CC(c2ccccc2)C(c2ccc(Cl)cc2)=N1)C(=O)N[C@@H](CO)C(N)=O` (stereo partly specified), the IC50 [1] was over 5000 nM and the IC50 [2] was 8 nM.

Molecule `NC(=O)C[C@H](N=C(NS(=O)(=O)c1ccc(Cl)cc1)N1CC(c2ccccc2)C(c2ccc(Cl)cc2)=N1)C(N)=O` (stereo partly specified) has an IC50 [1] of over 5000 nM and an IC50 [2] of over 100 nM.

`CN/C(=N\S(=O)(=O)c1ccc(NC(C)=O)cc1)N1CC(c2ccccc2)C(c2ccc(Cl)cc2)=N1` (racemic) gave an IC50 [2] of over 1000 nM.

In the case of `CN/C(=N\S(=O)(=O)c1ccc(C(N)=O)cc1)N1CC(c2ccccc2)C(c2ccc(Cl)cc2)=N1` (racemic), the IC50 [2] is reported as over 5000 nM.

In the case of `CC(CN/C(=N\S(=O)(=O)c1ccc(Cl)cc1)N1CC(c2ccccc2)C(c2ccc(Cl)cc2)=N1)C(N)=O` (racemic), the IC50 [1] is reported as over 1000 nM and the IC50 [2] is reported as 26 nM.

With `NC(=O)CCN=C(NS(=O)(=O)c1ccc(Cl)cc1)N1CC(c2ccccc2)C(c2ccc(Cl)cc2)=N1` (racemic) the efflux ratio [3] was 66, the IC50 [1] was over 5000 nM and the IC50 [2] was 32 nM. The Papp A→B [4] was 0.88 ×10⁻⁶ cm/s and the Papp B→A [5] was 58 ×10⁻⁶ cm/s.

Molecule `O=C(O)CN=C(NS(=O)(=O)c1ccc(Cl)cc1)N1CC(c2ccccc2)C(c2ccc(Cl)cc2)=N1` (stereo unspecified) has an IC50 [2] of over 1000 nM.

In the case of `NC(=O)CN=C(NS(=O)(=O)c1ccc(Cl)cc1)N1CC(c2ccccc2)C(c2ccc(Cl)cc2)=N1` (single isomer, unassigned; enantiomer 1), the IC50 [1] is reported as over 5000 nM, the IC50 [2] is reported as 32 nM and the Occ [8] is reported as 0%. It also gave a concentration at 1 h [9] of 16700 ng/mL, an Occ [10] of 10% and an Occ [11] of 3%. It also gave a Drug uptake [12] of 685 ng/g.

`NC(=O)[C@@H](O)CCN/C(=N\S(=O)(=O)c1ccc(Cl)cc1)N1CC(c2ccccc2)C(c2ccc(Cl)cc2)=N1` (stereo partly specified) gave an IC50 [1] of over 5000 nM and an IC50 [2] of 66 nM.

— ChEMBL document CHEMBL2150881, “JD-5006 and JD-5037: peripherally restricted (PR) cannabinoid-1 receptor blockers related to SLV-319 (Ibipinabant) as metabolic disorder therapeutics devoid of CNS liabilities” (Bioorg Med Chem Lett, 2012)
